Assay results taken from ChEMBL document CHEMBL1122155, “Synthesis and biological evaluation of novel pyrimidine nucleoside analogues of 1,4-oxathiane, 1,4-dithiane, and 1,4-dioxane” (1982).
Values joined by “and” are separate entries in the source; they are usually repeats but may differ in a detail not shown here. Equal entries are not always repeated.

What follows are compounds tested on L1210 (assay: In vitro antitumor activity against mouse […] leukemia L1210).
Type: functional
Summary of the method: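 L1210 cells in RPMI 1640 with 10% fetal calf serum and penicillin/streptomycin were seeded at 10^3-10^4 cells/mL. Compounds were dissolved in Me2SO, diluted in medium, and added the next day (final 0.5% Me2SO, matching controls), in duplicate wells. After 5-6 days, before controls peaked, cells were Coulter-counted. ID50 was read from log-log concentration vs cell-number plots, with controls as 100%.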
`O=c1[nH]c(=O)n(C2CCCO2)cc1F` (stereo not drawn) [TEGAFUR] gave an ID50 of 8.4 µM.

The compounds below were run on K562 (assay: In vitro antitumor activity (tumor cell growth inhibition) against human erythroleukemia K-562).
Type: functional
Summary of the method: (§1)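 L1210 and K-562 cells grown in RPMI 1640 with 10% fetal calf serum plus penicillin/streptomycin. Suspensions of 10^3–10^4 cells/mL were plated, and compound (Me2SO stock diluted in medium) was added the following day. Final Me2SO was 0.5%, with two wells per concentration. Cells were counted by Coulter counter at 5–6 days. ID50 was taken from log-log concentration vs cell number plots, with untreated controls as 100%.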
`O=c1[nH]c(=O)n(C2=COCCS2)cc1F` showed an ID50 of 380 µM.

The compounds below were run on K562 (assay: In vitro antitumor activity (tumor cell growth inhibition) against human erythroleukemia K-562 cells).
Type: functional
Summary of the method: as §1
In the case of `O=c1[nH]c(=O)n(C2COCC[S+]2[O-])cc1F` (stereo not drawn), the ID50 was greater than 990 µM.

These compounds were tested on L1210 (assay: In vitro antitumor activity (tumor cell growth inhibition) against mouse […] leukemia L1210).
Type: functional
Summary of the method: as §1
For `O=c1[nH]c(=O)n(C2=COCCS2)cc1F`, the ID50 was 20 µM.

The compounds below were run on MDAY-D2 (assay: In vitro antitumor activity (tumor cell growth inhibition) against MDAY-D2 cells).
Type: functional, Mus musculus
Summary of the method: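 MDAY-D2 cells in Alpha MEM with 10% fetal calf serum, penicillin and streptomycin. Seeded at 10^3–10^4 cells/mL. Next day, compound dissolved in Me2SO and diluted in medium was added (final 0.5% Me2SO), with duplicate wells per concentration. Coulter counts after 5–6 days, before controls reached maximal density. ID50 was read from log-log plots of concentration vs cell number, with controls as 100%.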
Work on `O=c1[nH]c(=O)n(C2COCCS2)cc1F` (stereo not drawn) yielded an ID50 of 4600 µM. With `O=c1[nH]c(=O)n(C2COCCO2)cc1F` (stereo not drawn) the ID50 was greater than 1000 µM. With `O=c1[nH]c(=O)n(C2CSCCS2)cc1F` (stereo not drawn) the ID50 was 500 µM. In the case of `O=c1[nH]cc(F)c(=O)[nH]1` [FLUOROURACIL], the ID50 was 0.2 µM. In the case of `O=c1[nH]c(=O)n(C2CSCCO2)cc1F` (stereo not drawn), the ID50 was 1400 µM.

These compounds were tested on L1210 (assay: In vitro antitumor activity against mouse […] leukemia L1210 cells).
Type: functional
Summary of the method: as §1
`O=c1[nH]c(=O)n(C2COCCS2)cc1F` (stereo not drawn) gave an ID50 greater than 1060 µM. In the case of `O=c1ccn(C2CSCCS2)c(=O)[nH]1` (stereo not drawn), the ID50 was 240 µM. Work on `O=c1[nH]c(=O)n(C2COCCO2)cc1F` (stereo not drawn) yielded an ID50 greater than 970 µM. In the case of `Cc1cn(C2CSCCS2)c(=O)[nH]c1=O` (stereo not drawn), the ID50 was 0.23 mM l-1 and 0.21 mM l-1. `O=c1[nH]c(=O)n(C2CSCCS2)cc1F` (stereo not drawn) was tested, and the ID50 was 0.65 mM l-1 and 0.23 mM l-1. For `O=c1[nH]c(=O)n(C2CSCCO2)cc1F` (stereo not drawn), the ID50 was greater than 1010 µM.

Each compound was assayed on K562 (assay: In vitro antitumor activity against human erythroleukemia K-562 cells).
Type: functional
Summary of the method: as §1
With `O=c1[nH]c(=O)n(C2COCCS2)cc1F` (stereo not drawn) the ID50 was >1.06 mM l-1 and >1.05 mM l-1. With `O=c1ccn(C2CSCCS2)c(=O)[nH]1` (stereo not drawn) the ID50 was greater than 1050 µM. In the case of `O=c1[nH]c(=O)n(C2COCCO2)cc1F` (stereo not drawn), the ID50 was >1.09 mM l-1 and >0.97 mM l-1. In the case of `Cc1cn(C2CSCCS2)c(=O)[nH]c1=O` (stereo not drawn), the ID50 was 670 µM. With `O=c1[nH]c(=O)n(C2CSCCS2)cc1F` (stereo not drawn) the ID50 was greater than 1020 µM. In the case of `O=c1[nH]c(=O)n(C2COCC[S+]2[O-])cc1F` (stereo not drawn), the ID50 was greater than 1010 µM. `O=c1[nH]cc(F)c(=O)[nH]1` [FLUOROURACIL] was tested, and the ID50 was 0.0023 mM l-1 and 0.0046 mM l-1. `O=c1[nH]c(=O)n(C2CSCCO2)cc1F` (stereo not drawn) was tested, and the ID50 was >1 mM l-1 and 0.46 mM l-1.
